In ChEMBL document CHEMBL1148356, “Synthesis and biological evaluation of 3-heterocyclyl-7,8,9,10-tetrahydro-(7,10-ethano)-1,2,4-triazolo[3,4-a]phthalazines and analogues as subtype-selective inverse agonists for the GABA(A)alpha5 benzodiazepine binding site” (J Med Chem, 2004):

Legend:
[1] = target: T1, GABA-A receptor; alpha-5/beta-3/gamma-2 (Homo sapiens, UniProt P18507+P28472+P31644); assay: Binding affinity towards human alpha-5-beta-3-gamma-2 GABA-A receptor using [3H]Ro-151788 expressed in L(tk-) cells; format: cell-based
T1 sequence (P18507 whole entry): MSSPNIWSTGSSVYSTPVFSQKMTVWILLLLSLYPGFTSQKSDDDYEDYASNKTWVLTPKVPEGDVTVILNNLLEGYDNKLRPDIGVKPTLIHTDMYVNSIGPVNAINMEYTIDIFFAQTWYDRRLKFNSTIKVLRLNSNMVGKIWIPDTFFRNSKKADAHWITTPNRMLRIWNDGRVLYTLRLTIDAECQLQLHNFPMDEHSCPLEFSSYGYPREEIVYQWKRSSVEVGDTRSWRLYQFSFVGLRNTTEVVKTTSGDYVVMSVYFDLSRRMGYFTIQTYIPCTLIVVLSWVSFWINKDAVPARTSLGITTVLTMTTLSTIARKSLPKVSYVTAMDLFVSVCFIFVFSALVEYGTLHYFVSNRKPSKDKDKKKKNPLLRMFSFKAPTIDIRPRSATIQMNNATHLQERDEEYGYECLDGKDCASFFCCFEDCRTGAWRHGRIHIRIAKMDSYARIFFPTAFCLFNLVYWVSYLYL
T1 sequence (P28472 whole entry): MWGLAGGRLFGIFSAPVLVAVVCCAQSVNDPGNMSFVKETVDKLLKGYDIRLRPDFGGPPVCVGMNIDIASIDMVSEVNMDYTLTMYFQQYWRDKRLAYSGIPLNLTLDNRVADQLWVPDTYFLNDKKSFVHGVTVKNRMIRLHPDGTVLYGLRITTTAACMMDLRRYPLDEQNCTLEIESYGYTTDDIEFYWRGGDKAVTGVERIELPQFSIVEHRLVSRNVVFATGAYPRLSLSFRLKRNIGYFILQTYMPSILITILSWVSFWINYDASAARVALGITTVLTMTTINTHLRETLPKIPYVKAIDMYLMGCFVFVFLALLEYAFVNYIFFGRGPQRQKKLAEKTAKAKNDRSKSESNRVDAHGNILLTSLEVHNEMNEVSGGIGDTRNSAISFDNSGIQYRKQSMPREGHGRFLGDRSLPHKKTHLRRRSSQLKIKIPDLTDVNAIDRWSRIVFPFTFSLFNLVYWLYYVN
T1 sequence (P31644 whole entry): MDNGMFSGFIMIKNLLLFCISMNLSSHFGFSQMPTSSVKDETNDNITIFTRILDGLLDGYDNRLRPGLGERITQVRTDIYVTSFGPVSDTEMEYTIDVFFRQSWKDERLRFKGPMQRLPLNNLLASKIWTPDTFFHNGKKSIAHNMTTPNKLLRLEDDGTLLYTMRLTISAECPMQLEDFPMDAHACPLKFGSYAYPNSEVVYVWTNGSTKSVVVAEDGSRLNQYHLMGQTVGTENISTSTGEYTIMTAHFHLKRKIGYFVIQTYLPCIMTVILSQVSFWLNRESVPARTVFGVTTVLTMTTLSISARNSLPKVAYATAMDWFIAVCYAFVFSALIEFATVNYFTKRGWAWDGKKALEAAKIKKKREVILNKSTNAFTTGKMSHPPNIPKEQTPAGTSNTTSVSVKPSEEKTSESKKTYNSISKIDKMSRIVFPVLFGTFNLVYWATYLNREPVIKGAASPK

[2] = target: T2, GABA-A receptor; alpha-3/beta-3/gamma-2 (Homo sapiens, UniProt P18507+P28472+P34903); assay: Binding affinity towards human gamma-aminobutyric-acid A receptor alpha-3-beta-3-gamma-2 using [3H]Ro-151788 expressed in L(tk-) cells; format: cell-based
T2 sequence (P18507 whole entry): T1 sequence (P18507 whole entry)
T2 sequence (P28472 whole entry): T1 sequence (P28472 whole entry)
T2 sequence (P34903 whole entry): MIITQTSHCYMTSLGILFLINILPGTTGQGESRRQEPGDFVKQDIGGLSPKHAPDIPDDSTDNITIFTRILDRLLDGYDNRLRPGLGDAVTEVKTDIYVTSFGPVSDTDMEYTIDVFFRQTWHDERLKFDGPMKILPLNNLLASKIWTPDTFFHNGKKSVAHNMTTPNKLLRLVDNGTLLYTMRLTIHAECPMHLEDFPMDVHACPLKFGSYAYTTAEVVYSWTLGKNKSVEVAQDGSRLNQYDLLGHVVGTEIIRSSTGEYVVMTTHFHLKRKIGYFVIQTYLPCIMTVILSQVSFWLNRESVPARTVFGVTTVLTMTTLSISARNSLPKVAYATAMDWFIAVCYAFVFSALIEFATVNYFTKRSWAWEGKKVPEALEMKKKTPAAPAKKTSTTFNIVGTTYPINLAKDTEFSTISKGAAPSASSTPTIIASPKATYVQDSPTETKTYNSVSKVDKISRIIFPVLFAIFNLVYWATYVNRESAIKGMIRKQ

[3] = target: T3, GABA-A receptor; alpha-2/beta-3/gamma-2 (Homo sapiens, UniProt P18507+P28472+P47869); assay: Binding affinity towards human gamma-aminobutyric-acid A receptor alpha-2-beta-3-gamma-2 using [3H]Ro-151788 expressed in L(tk-) cells; format: cell-based
T3 sequence (P18507 whole entry): T1 sequence (P18507 whole entry)
T3 sequence (P28472 whole entry): T1 sequence (P28472 whole entry)
T3 sequence (P47869 whole entry): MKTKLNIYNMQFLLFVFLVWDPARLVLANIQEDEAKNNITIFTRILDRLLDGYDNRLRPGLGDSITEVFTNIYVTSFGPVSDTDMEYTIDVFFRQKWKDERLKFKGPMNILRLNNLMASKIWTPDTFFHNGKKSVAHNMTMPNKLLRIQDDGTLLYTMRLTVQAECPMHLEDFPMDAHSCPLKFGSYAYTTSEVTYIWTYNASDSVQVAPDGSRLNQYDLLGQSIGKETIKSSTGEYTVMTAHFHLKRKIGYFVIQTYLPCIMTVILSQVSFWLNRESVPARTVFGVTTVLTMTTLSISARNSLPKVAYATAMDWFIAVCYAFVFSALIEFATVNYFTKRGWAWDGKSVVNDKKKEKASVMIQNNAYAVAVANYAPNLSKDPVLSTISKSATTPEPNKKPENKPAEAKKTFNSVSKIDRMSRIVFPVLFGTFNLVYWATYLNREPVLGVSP

[4] = target: T4, GABA-A receptor; alpha-1/beta-3/gamma-2 (Homo sapiens, UniProt P14867+P18507+P28472); assay: Binding affinity towards human alpha-1-beta-3-gamma-2 GABA-A receptor using [3H]Ro-151788 expressed in L(tk-) cells; format: cell-based
T4 sequence (P14867 whole entry): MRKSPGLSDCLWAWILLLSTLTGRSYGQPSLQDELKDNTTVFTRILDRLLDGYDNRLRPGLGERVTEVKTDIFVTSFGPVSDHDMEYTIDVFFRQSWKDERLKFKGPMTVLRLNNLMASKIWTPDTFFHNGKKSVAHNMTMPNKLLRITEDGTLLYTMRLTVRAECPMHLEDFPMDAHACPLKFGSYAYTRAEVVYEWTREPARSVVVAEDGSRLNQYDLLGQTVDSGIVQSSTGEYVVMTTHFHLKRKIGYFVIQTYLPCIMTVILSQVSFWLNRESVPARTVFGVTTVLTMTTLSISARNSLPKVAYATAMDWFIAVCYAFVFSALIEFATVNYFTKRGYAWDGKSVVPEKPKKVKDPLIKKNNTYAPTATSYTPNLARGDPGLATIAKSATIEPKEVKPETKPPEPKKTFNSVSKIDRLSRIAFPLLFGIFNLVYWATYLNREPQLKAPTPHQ
T4 sequence (P18507 whole entry): T1 sequence (P18507 whole entry)
T4 sequence (P28472 whole entry): T1 sequence (P28472 whole entry)

[5] = target: GABA-A receptor; alpha-3/beta-3/gamma-2 (Homo sapiens) (UniProt P18507+P28472+P34903); assay: Percent change in electrophysiological response in Xenopus oocytes expressing Alpha3-beta3-gamma2 GABA-A receptor; format: functional, cell-based; conditions: Oocyte
Outline: (§1)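 Two-electrode voltage clamp on Xenopus oocytes injected with human GABA-A subunit cDNAs, 24-72 h expression, perfused with modified Barth's medium at pH 7.5, clamped between -40 and -70 mV. The GABA EC20 was titrated against a 3 mM GABA maximum. […] Result is % change of control current, mean ± SE of ≥4 oocytes.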

[6] = target: GABA-A receptor; alpha-2/beta-3/gamma-2 (Homo sapiens) (UniProt P18507+P28472+P47869); assay: Percent change in electrophysiological response in Xenopus oocytes expressing Alpha2-beta3-gamma2 GABA-A receptor; format: functional, cell-based; conditions: Oocyte; outline: as §1
[7] = target: GABA-A receptor; alpha-5/beta-3/gamma-2 (Homo sapiens) (UniProt P18507+P28472+P31644); assay: Percent change in electrophysiological response in Xenopus oocytes expressing Alpha-5-beta-3-gamma-2 GABA-A receptor; format: functional, cell-based; conditions: Oocyte; outline: as §1
[8] = target: GABA-A receptor; alpha-1/beta-3/gamma-2 (Homo sapiens) (UniProt P14867+P18507+P28472); assay: Percent change in electrophysiological response in Xenopus oocytes expressing Alpha1-beta3-gamma2 GABA-A receptor; format: functional, cell-based; conditions: Oocyte; outline: as §1

Compound	Ki [1]	Ki [2]	Ki [3]	Ki [4]	Efficacy [5]	Efficacy [6]	Efficacy [7]	Efficacy [8]
Cc1cc(-c2nnc3c4c(c(OCc5ccccn5)nn23)CCCC4)no1		1.6 nM	3.5 nM	4.2 nM	-15%	-6%	-23%	0.4%
Cc1noc(-c2nnc3c4c(c(OCc5ccccn5)nn23)C2CCC4CC2)n1	0.77 nM	3.9 nM	8.5 nM	28.2 nM			-38%	
Cc1cccc(COc2nn3c(-c4nc(-c5ccncc5)no4)nnc3c3c2C2CCC3CC2)n1	2.1 nM	26.4 nM	209 nM	> 1000 nM				
Cc1cc(-c2nnc3c4c(c(OCc5ccccn5)nn23)C2CCC4C2)no1 (stereo unspecified)	5.5 nM	17.6 nM	19.7 nM	57.7 nM	0.6%		-13%	
Cc1cccc(COc2nn3c(-c4cc(C)on4)nnc3c3ccccc23)n1					3%	12%	-15%	15%
Cc1noc(-c2nnc3c4c(c(OCc5ccccc5C#N)nn23)C2CCC4CC2)n1	0.44 nM	1.7 nM	2.9 nM	17.5 nM			-45%	

Next, values leading:

Ki [1]	Ki [2]	Ki [3]	Ki [4]	Efficacy [5]	Efficacy [6]	Efficacy [7]	Efficacy [8]	Compound
6.5 nM	83.9 nM	68.4 nM	> 1000 nM					Cc1cccc(COc2nn3c(-c4nc(C(C)C)no4)nnc3c3c2C2CCC3CC2)n1
13 nM	116 nM	275 nM	1000 nM					Cc1cccc(COc2nn3c(-c4ccco4)nnc3c3c2C2CCC3CC2)n1
19.2 nM	227 nM	203 nM	> 1000 nM					Cc1cccc(COc2nn3c(-c4nc(-c5ccccc5)no4)nnc3c3c2C2CCC3CC2)n1
15.3 nM	104 nM	227 nM	518 nM					Cc1cccc(COc2nn3c(-c4ccccn4)nnc3c3c2C2CCC3CC2)n1
58 nM	> 1000 nM	> 1000 nM	> 1000 nM					Cc1cccc(COc2nn3c(-c4csc(C)n4)nnc3c3c2C2CCC3CC2)n1
3.3 nM	69.6 nM	166 nM	> 1000 nM					Cc1cccc(COc2nn3c(-c4nc(-c5cccnc5)no4)nnc3c3c2C2CCC3CC2)n1
						7%		Cc1cccc(COc2nn3c(-c4ccsc4)nnc3c3c2C2CCC3CC2)n1
